Measurements: ChEMBL document CHEMBL1134633, “Synthesis and antiviral activity of novel 5-(1-cyanamido-2-haloethyl) and 5-(1-hydroxy(or methoxy)-2-azidoethyl) analogues of uracil nucleosides” (J Med Chem, 2001)

Columns and labels:
Human alphaherpesvirus 1 [1] = test: Inhibition of plaque formation in monolayers of HSV-1 E-377 Vero cells by 50%; type: functional, organism-based; conditions: Human alphaherpesvirus 1, Vero
Human alphaherpesvirus 1 [2] = test: Inhibition of plaque formation in monolayers of HSV-1 KOS Vero cells by 50%; type: functional, organism-based; conditions: Human alphaherpesvirus 1, Vero
How it was run: (§1)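 Vero cells in DMEM with 5% FBS, seeded 1 day ahead, infected with ~100 PFU/well (KOS, TK+; KOSSB, TK−) for 1 h at 37 °C. Inoculum replaced with drug dilutions in duplicate: first 25, 10, 5, 1 µg/mL (KOS) or 50, 25, 10, 1 µg/mL (KOSSB), then 1:2 series. After 48 h at 37 °C, methanol fixation and Giemsa staining. EC50 from plaque counts versus no-drug controls.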

Human alphaherpesvirus 1 [3] = test: Inhibition of plaque formation in monolayers of HSV-1 KOSSB(TK-) Vero cells by 50%; type: functional, organism-based; conditions: Human alphaherpesvirus 1, Vero; how it was run: as §1
Human alphaherpesvirus 2 = test: Inhibition of viral cytopathic effect in infected human foreskin fibroblast cell monolayers of HSV-2 MS […] by 50%; type: functional, organism-based
Human alphaherpesvirus 3 = test: Inhibition of viral cytopathic effect in infected human foreskin fibroblast cell in monolayers of VZV Ellen […] by 50%; type: functional, organism-based
[4] = system: Human betaherpesvirus 5 (HCMV); test: Inhibition of viral cytopathic effect in infected human foreskin fibroblast cell in monolayers of HCMV AD-169 by 50%
Human alphaherpesvirus 1 [5] = test: Inhibition of plaque formation in monolayers of HSV-1 E-377 (TK+) Vero cells by 50%; type: functional, organism-based; conditions: Human alphaherpesvirus 1, Vero
Human alphaherpesvirus 1 [6] = test: Inhibition of plaque formation in monolayers of HSV-1 KOS (TK+) Vero cells by 50%; type: functional, organism-based; conditions: Human alphaherpesvirus 1, Vero; how it was run: as §1
Human alphaherpesvirus 1 [7] = test: Inhibition of plaque formation in monolayers of HSV-1 E-377(TK+) Vero cells by 50%; type: functional, organism-based; conditions: Human alphaherpesvirus 1, Vero
Human alphaherpesvirus 1 [8] = test: Inhibition of plaque formation in monolayers of HSV-1 KOS (TK+)Vero cells by 50%; type: functional, organism-based; conditions: Human alphaherpesvirus 1, Vero; how it was run: as §1
[9] = system: Human betaherpesvirus 5 (HCMV); test: Inhibition of viral cytopathic effect in infected human foreskin fibroblast cell in monolayers of HCMV AD-169 by 50%; remark: listed apart in the source

Row | SMILES | EC50 (Human alphaherpesvirus 1 [1]) [µM] | EC50 (Human alphaherpesvirus 1 [2]) [µM] | EC50 (Human alphaherpesvirus 1 [3]) [µM] | EC50 (Human alphaherpesvirus 2) [µM] | EC50 (Human alphaherpesvirus 3) [µM] | EC50 [4] [µM] | EC50 (Human alphaherpesvirus 1 [5]) [µM] | EC50 (Human alphaherpesvirus 1 [6]) [µM] | EC50 (Human alphaherpesvirus 1 [7]) [µM] | EC50 (Human alphaherpesvirus 1 [8]) [µM] | EC50 [9] [µM]
1 | N#CNC(CCl)c1cn([C@H]2C[C@H](O)[C@@H](CO)O2)c(=O)[nH]c1=O (stereo partly drawn) | 210 | 37.5 | > 150 | 105 | 31.5 | 274 |  |  |  |  | 
2 | [N-]=[N+]=NCC(O)c1cn([C@H]2C[C@H](O)[C@@H](CO)O2)c(=O)[nH]c1=O (stereo partly drawn) | > 322 | > 80 | > 161 | > 322 | > 322 | > 322 |  |  |  |  | 
3 | COC(CN=[N+]=[N-])c1cn([C@H]2C[C@H](O)[C@@H](CO)O2)c(=O)[nH]c1=O (stereo partly drawn) | > 300 | > 75 | > 150 | > 300 | > 300 | > 300 |  |  |  |  | 
4 | N#CNC(CI)c1cn([C@H]2C[C@H](O)[C@@H](CO)O2)c(=O)[nH]c1=O (stereo partly drawn) |  |  | 15.3 | 77.8 | 14.6 | > 236 | 9.4 | 1.6 |  |  | 
5 | N#CNC(CBr)c1cn([C@H]2C[C@H](O)[C@@H](CO)O2)c(=O)[nH]c1=O (stereo partly drawn) |  |  | > 133 | 87.7 | 20.7 | > 266 |  |  | 42.5 | 6.6 | 
6 | N#CNC(CBr)c1cn(C2O[C@H](CO)[C@@H](O)[C@@H]2O)c(=O)[nH]c1=O (stereo partly drawn) | > 256 | 62.5 | > 125 | > 256 | 32 | > 256 |  |  |  |  | 
7 | N#CNC(CI)c1cn(C2O[C@H](CO)[C@@H](O)[C@@H]2O)c(=O)[nH]c1=O (stereo partly drawn) | > 228 | 22.8 | > 114 | > 228 | 11.4 | > 228 |  |  |  |  | 
8 | Nc1nc2c(ncn2COCCO)c(=O)[nH]1 [ACYCLOVIR] | 4.4 | 2.2 | 178 | 6.2 |  |  |  |  |  |  | 
9 | O=c1[nH]c(=O)n([C@H]2C[C@H](O)[C@@H](CO)O2)cc1/C=C/Br [BRIVUDINE] | 2.7 | 1.5 | > 150 |  | 0.003 | > 150 |  |  |  |  | 
10 | CCc1cn([C@H]2C[C@H](O)[C@@H](CO)O2)c(=O)[nH]c1=O [EDOXUDINE] | 42.9 | 19.5 | > 780 | 58.5 | 32.7 |  |  |  |  |  | > 390
11 | Nc1nc2c(ncn2COC(CO)CO)c(=O)[nH]1 [GANCICLOVIR] |  |  |  |  |  | 0.23 |  |  |  |  | 
